Test [1] has as its target T1, Ca^2+-loaded S100B (Rattus norvegicus, UniProt P04631).
T1 sequence (P04631 1-92): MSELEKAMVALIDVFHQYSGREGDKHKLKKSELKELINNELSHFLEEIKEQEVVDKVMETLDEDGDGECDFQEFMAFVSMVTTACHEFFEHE
The test is described as follows: Fluorescence polarization competition assay. It counts as binding. To be noted: Site 1 probe; result in words. The essentials: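 Competition of test compound with 10 nM TAMRA-labelled TRTK12 peptide (CapZ residues 265-276), bound to Site 1 of 1 μM rat S100B, all final concentrations. Compound titrated from the highest attainable concentration. Fluorescence polarization read at room temperature, ex 544 nm/em 590 nm.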

The target in test [2] is T2, Ca^2+-S100B (Rattus norvegicus, UniProt P04631).
T2 sequence (P04631 1-92): T1 sequence (P04631 1-92)
Kind of test: HSQC NMR of Ca2+-loaded S100B with SBiX compounds. To be noted: result in words; for effect on NMR spectra of Ca^2+-S100B (chemical shift perturbations / broadening): compared with pentamidine and heptamidine. Type of test: binding. In a few lines: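 Samples: 15N-labelled rat S100B (purified >99%) at 0.1 mM subunit with 0.125 mM test compound, 10 mM CaCl2, 15 mM NaCl, 0.34 mM NaN3, 0.2% TPEN, 5% DMSO-d6, 10% D2O, 10 mM HEPES pH 7.2. 1H-15N HSQC spectra; 15N shifts indirectly referenced (ratio 0.10132905). Spectra were inspected visually for combined 1H+15N chemical shift perturbations to map the binding site.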

Test [3] has as its system WM115 melanoma cells. The test is described as follows: Cellular assays, EC50 quoted in text without S100B level. It counts as cell-based, human. To be noted: for EC50: Homo sapiens; for S100B-dependent killing (high vs low S100B cells): S100B-knockdown cell lines, result in words.
Test [4] concerns WM115 melanoma cells transfected with shRNA^S100B (low S100B). Kind of test: SYBR Green cell proliferation. It counts as cell-based, human. To be noted: read-out: Low S100B EC50 Mean ± S.D.
Setting [5] is: WM-115, read-out: EC50 in cellular assays.

Like-named read-outs stand apart in the source and are kept apart here.

Regarding `N=C(NCCCCCCCN)c1ccc(OCCCCCCCCOc2ccc(C(=N)NCCCCCCCN)cc2)cc1` [9b, 4,4′-(octane-1,8-diylbis (oxy))bis(N-(7-aminoheptyl)benzimidamide)], the “ability to compete with TAMRA-TRTK probe in FPCA” value (“ability to compete” below) in test [1] was “found to compete”. Further, in test [2], the “effect on NMR spectra of Ca^2+-S100B (chemical shift perturbations / broadening)” value was “significant broadening” and the “binding to Ca^2+-S100B as measured using NMR” value (shortened to “binding to Ca^2+-S100B”) is “interacted”.

For `N=C(NCCCCCCCN)c1ccc(OCCCCCCCOc2ccc(C(=N)NCCCCCCCN)cc2)cc1` [9a, 4,4′-(heptane-1,7-diylbis(oxy))bis(N-(7-aminoheptyl)benzimidamide)], the “ability to compete” value in test [1] is given as “found to compete”. Also, in test [2], the “effect on NMR spectra of Ca^2+-S100B (chemical shift perturbations / broadening)” value is reported as “significant broadening” and the “binding to Ca^2+-S100B” value is “interacted”.

Consider `CNC(=O)NC(=N)c1ccc(OCCCCCCCOc2ccc(C(=N)NC(=O)NC)cc2)cc1` [compound 11, 4,4′-(heptane-1,7-diylbis (oxy))bis(N-(methylcarbamoyl)benzimidamide)], for which the “ability to compete” value in test [1] is given as “neither was able to compete”. In addition, the “binding to Ca^2+-S100B” value in test [2] is reported as “ability to bind”. The EC50 in test [3] (setting [5]) lay within 130 to 150 µM.

With `c1cc(C2=NCCCCN2)ccc1OCCCCCCCCOc1ccc(C2=NCCCCN2)cc1` [7d, 1,8-bis (4-(4,5,6,7-tetrahydro-1H-1,3-diazepin-2-yl)phenoxy)octane], the EC50 in test [3] (setting [5]) is 5 to 20 µM.

As to `c1cc(C2=NCCN2)ccc1OCCCCCCCCOc1ccc(C2=NCCN2)cc1` [5d, 1,8-bis (4-(4,5-dihydro-1H-imidazol-2-yl)phenoxy) octane], the “effect on NMR spectra of Ca^2+-S100B (chemical shift perturbations / broadening)” value in test [2] is “significant broadening”.

For `N=C(N)c1ccc(OCCCN(CCCOc2ccc(C(=N)N)cc2)Cc2ccccc2)cc1` [16a, 4,4′-(((benzylazanediyl)bis(propane-3,1-diyl))bis(oxy))dibenzimidamide], the “ability to compete” value in test [1] was “neither was able to compete”. In test [2], the “binding to Ca^2+-S100B” value was “bound weakly”. For the same compound, the EC50 in test [3] (setting [5]) was in the range of 40 to 50 µM.

Consider `c1cc(C2=NCCCN2)ccc1OCCCCCCCCOc1ccc(C2=NCCCN2)cc1` [6d, 1,8-bis(4-(1,4,5,6-tetrahydropyrimidin-2-yl)phenoxy)octane], for which the EC50 in test [3] (setting [5]) was in the range of 25 to 45 µM.

Take `N=C(NCCCCCN)c1ccc(OCCCCCOc2ccc(C(=N)NCCCCCN)cc2)cc1` [compound 8, 4,4′-(pentane-1,5-diylbis(oxy))bis(N-(5-aminopentyl)benzimidamide)]: the “ability to compete” value in test [1] is “found to compete”. Moreover, the “binding to Ca^2+-S100B” value in test [2] is “interacted”. Moreover, the EC50 in test [3] (setting [5]) lay in the range of 35 to 40 µM.

As for `N=C(N)c1ccc(OCCCCCCCOc2ccc(C(=N)N)cc2)cc1` [4a, Heptamidine], the “S100B-dependent killing (high vs low S100B cells)” value in test [3] is “selectivity in killing melanoma cells with high S100B over those with low S100B was clearly observed”.

Take `c1cc(C2=NCCN2)ccc1OCCCCCCOc1ccc(C2=NCCN2)cc1` [5c, 1,6-bis(4-(4,5-dihydro-1H-imidazol-2-yl)phenoxy)hexane]: the “effect on NMR spectra of Ca^2+-S100B (chemical shift perturbations / broadening)” value in test [2] was “significant broadening”.

For `c1cc(C2=NCCCCN2)ccc1OCCCCCCCOc1ccc(C2=NCCCCN2)cc1` [7a, 1,7-bis(4-(4,5,6,7-tetrahydro-1H-1,3-diazepin-2-yl)phenoxy)heptane], the EC50 in test [3] (setting [5]) lay in the range of 5 to 20 µM.

Take `CCCN(CCCOc1ccc(C(=N)N)cc1)CCCOc1ccc(C(=N)N)cc1` [16b, 4,4′-(((propylazanediyl)bis(propane-3,1-diyl))bis(oxy))dibenzimidamide]: the “ability to compete” value in test [1] is “neither was able to compete”. Moreover, the “binding to Ca^2+-S100B” value in test [2] was “bound weakly”. Further, the EC50 in test [3] (setting [5]) is greater than 500 µM.

For hexamidine [4c], in test [4], the EC50 stood at 234 ± 7.9 µM.

For `c1cc(C2=NCCCN2)ccc1OCCCCCOc1ccc(C2=NCCCN2)cc1` [6b, 1,5-bis(4-(1,4,5,6-tetrahydropyrimidin-2-yl)phenoxy)pentane], in test [2], the “effect on NMR spectra of Ca^2+-S100B (chemical shift perturbations / broadening)” value is recorded as “significant broadening”. The EC50 in test [3] (setting [5]) was in the range of 200 to 600 µM.

Consider `c1cc(C2=NCCCN2)ccc1OCCCCCCOc1ccc(C2=NCCCN2)cc1` [6c, 1,6-bis(4-(1,4,5,6-tetrahydropyrimidin-2-yl)phenoxy)hexane], for which, in test [3] (setting [5]), the EC50 lay in the range of 25 to 45 µM.

For `N=C(N)c1ccc(Oc2ccc(-c3cc4ccc(C(=N)N)cc4[nH]3)cc2)cc1` [compound 17, 2-(4-(4-carbamimidoylphenoxy)phenyl)-1H-indole-6-carboximidamide], the “ability to compete” value in test [1] is given as “found to inhibit TAMRA-TRTK binding”. Moreover, the “binding to Ca^2+-S100B” value in test [2] is listed as “found to bind”. For the same compound, the “S100B-dependent killing (high vs low S100B cells)” value in test [3] is “no S100B-dependent killing”.

`c1cc(C2=NCCCCN2)ccc1OCCCCCOc1ccc(C2=NCCCCN2)cc1` [7b, 1,5-bis (4-(4,5,6,7-tetrahydro-1H-1,3-diazepin-2-yl)phenoxy)pentane]: the EC50 in test [3] (setting [5]) lay within 5 to 20 µM.

With `c1cc(C2=NCCCN2)ccc1OCCCCCCCOc1ccc(C2=NCCCN2)cc1` [6a, 1,7-bis (4-(1,4,5,6-tetrahydropyrimidin-2-yl)phenoxy)heptane], the EC50 in test [3] (setting [5]) lay in the range of 200 to 600 µM.

`c1cc(C2=NCCN2)ccc1OCCCCCOc1ccc(C2=NCCN2)cc1` [5b, 1,5-bis(4-(4,5-dihydro-1H-imidazol-2-yl)phenoxy)pentane]: the “effect on NMR spectra of Ca^2+-S100B (chemical shift perturbations / broadening)” value in test [2] was “significant broadening”.

Regarding `c1cc(C2=NCCCCN2)ccc1OCCCCCCOc1ccc(C2=NCCCCN2)cc1` [7c, 1,6-bis(4-(4,5,6,7-tetrahydro-1H-1,3-diazepin-2-yl)phenoxy)hexane], in test [3] (setting [5]), the EC50 was 250 to 300 µM.

`N=C(NC(=O)Nc1ccccc1)c1ccc(OCCCCCCCOc2ccc(C(=N)NC(=O)Nc3ccccc3)cc2)cc1` [compound 10, 4,4′-(heptane-1,7-diylbis(oxy))bis(N-(phenylcarbamoyl)benzimidamide)]: the “ability to compete” value in test [1] is reported as “neither was able to compete”. Also, the “binding to Ca^2+-S100B” value in test [2] is “ability to bind”. In test [3] (setting [5]), the EC50 was less than 1 µM.

With `N=C(N)c1ccc(OCCCCCOc2ccc(C(=N)N)cc2)cc1` [4b, pentamidine, reference compound], in test [3] (WM-115, read-out: ^CellsEC50), the EC50 was determined as 26 µM.
